Reference: ChEMBL document CHEMBL5303300, “EUbOPEN Chemogenomics Library - Multiplex” (2023)
Several values for one entry are separate records, joined by “and”; a condition that tells them apart may be missing. Equal values may be shown once.

What was measured:
[1] = test system: HEK-293T; assay: Multiplex assay against HEK293T; format: toxicity, cell-based; settings: human, number of replicates 2
Summary of the method: (§1)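 Tubulin, mitochondrial-mass and membrane-permeability phenotypes are per cents of healthy-nucleus cells. Cells were gated by CellPathfinder machine learning into Hoechst high-intensity objects or normal cells, normal cells into healthy, pyknosed or fragmented nuclei, and pyknosed cells into mitotic or apoptotic. Before that, live cells stained at seeding with Hoechst33342, BioTracker Green Microtubule Cytoskeleton Dye, MitoTracker Red and Annexin V Alexa Fluor 680 were imaged on a CQ1 microscope at 37°C and 5% CO2 after compound addition.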

[2] = test system: U2OS; assay: Multiplex assay against U2OS; format: toxicity, cell-based; settings: human, number of replicates 2; summary of the method: as §1
[3] = 24 h, 1 µM, compound concentration 1 uM
[4] = 24 h, 10 µM, compound concentration 10 uM
[5] = 48 h, 1 µM, compound concentration 1 uM
[6] = 48 h, 10 µM, compound concentration 10 uM
[7] = 12 h, 1 µM, compound concentration 1 uM
[8] = 12 h, 10 µM, compound concentration 10 uM

NCC1CCC(CNc2nc(NCc3ccccc3OC(F)(F)F)ncc2[N+](=O)[O-])CC1 (stereo unspecified)
Population Pyknosed Nuclei (%) [1, 3]: 7% and 9%
Population Tubulin-Different-Phenotype (%) [1, 3]: 70% and 65%
Total Cell Count [1, 3]: 1307 and 1039
Population Apoptotic (%) [1, 4]: 67% and 68%
Population Fragmented Nuclei (%) [1, 4]: 4% and 2%
Population Healthy Nuclei (%) [1, 4]: 79% and 81%
Population Hoechst High Intensity Objects (%) [1, 4]: 9% and 7%
Population Membrane Permeable-Phenotype (%) [1, 4]: 0% and 2%
Population Mitochondria Different-Phenotype (%) [1, 4]: 81% and 78%
Population Mitotic Cells (%) [1, 4]: 32% and 31%
Population Normal (%) [1, 4]: 90% and 92%
Population Pyknosed Nuclei (%) [1, 4]: 15%
Population Tubulin-Different-Phenotype (%) [1, 4]: 94% and 95%
Total Cell Count [1, 4]: 375 and 418
Population Apoptotic (%) [1, 5]: 12% and 31%
Population Fragmented Nuclei (%) [1, 5]: 17% and 10%
Population Healthy Nuclei (%) [1, 5]: 80% and 86%
Population Hoechst High Intensity Objects (%) [1, 5]: 11% and 12%
Population Membrane Permeable-Phenotype (%) [1, 5]: 5% and 3%
Population Mitochondria Different-Phenotype (%) [1, 5]: 0% and 1%
Population Mitotic Cells (%) [1, 5]: 87% and 68%
Population Normal (%) [1, 5]: 88% and 87%
Population Pyknosed Nuclei (%) [1, 5]: 2% and 3%
Population Tubulin-Different-Phenotype (%) [1, 5]: 42% and 39%
Total Cell Count [1, 5]: 2914 and 2116
Population Apoptotic (%) [1, 6]: 67% and 62%
Population Fragmented Nuclei (%) [1, 6]: 6% and 5%
Population Healthy Nuclei (%) [1, 6]: 80%
Population Hoechst High Intensity Objects (%) [1, 6]: 7% and 9%
Population Membrane Permeable-Phenotype (%) [1, 6]: 4% and 3%
Population Mitochondria Different-Phenotype (%) [1, 6]: 70% and 57%
Population Mitotic Cells (%) [1, 6]: 32% and 37%
Population Normal (%) [1, 6]: 92% and 90%
Population Pyknosed Nuclei (%) [1, 6]: 13%
Population Tubulin-Different-Phenotype (%) [1, 6]: 93% and 94%
Total Cell Count [1, 6]: 433 and 530
Population Apoptotic (%) [2, 7]: 50% and 43%
Population Fragmented Nuclei (%) [2, 7]: 5% and 1%
Population Healthy Nuclei (%) [2, 7]: 74% and 87%
Population Hoechst High Intensity Objects (%) [2, 7]: 0%
Population Membrane Permeable-Phenotype (%) [2, 7]: 7%
Population Mitochondria Different-Phenotype (%) [2, 7]: 7% and 18%
Population Mitotic Cells (%) [2, 7]: 50% and 56%
Population Normal (%) [2, 7]: 100% and 99%
Population Pyknosed Nuclei (%) [2, 7]: 19% and 11%
Population Tubulin-Different-Phenotype (%) [2, 7]: 31% and 29%
Population Apoptotic (%) [2, 8]: 68% and 67%
Population Fragmented Nuclei (%) [2, 8]: 24% and 19%
Population Healthy Nuclei (%) [2, 8]: 36% and 61%
Population Hoechst High Intensity Objects (%) [2, 8]: 0%
Population Membrane Permeable-Phenotype (%) [2, 8]: 53% and 34%
Population Mitochondria Different-Phenotype (%) [2, 8]: 73% and 64%
Population Mitotic Cells (%) [2, 8]: 31% and 32%
Population Normal (%) [2, 8]: 100%
Population Pyknosed Nuclei (%) [2, 8]: 39% and 19%
Population Tubulin-Different-Phenotype (%) [2, 8]: 93% and 76%
Population Apoptotic (%) [2, 3]: 60%
Population Fragmented Nuclei (%) [2, 3]: 1% and 0%
Population Healthy Nuclei (%) [2, 3]: 81% and 85%
Population Hoechst High Intensity Objects (%) [2, 3]: 0%
Population Membrane Permeable-Phenotype (%) [2, 3]: 4% and 5%
Population Mitochondria Different-Phenotype (%) [2, 3]: 0% and 22%
Population Mitotic Cells (%) [2, 3]: 40% and 39%
Population Normal (%) [2, 3]: 100%
Population Pyknosed Nuclei (%) [2, 3]: 16% and 13%
Population Tubulin-Different-Phenotype (%) [2, 3]: 20% and 30%
Population Apoptotic (%) [2, 4]: 100% and 80%
Population Fragmented Nuclei (%) [2, 4]: 28% and 21%
Population Healthy Nuclei (%) [2, 4]: 31% and 59%
Population Hoechst High Intensity Objects (%) [2, 4]: 0%
Population Membrane Permeable-Phenotype (%) [2, 4]: 63% and 43%
Population Mitochondria Different-Phenotype (%) [2, 4]: 36% and 55%
Population Mitotic Cells (%) [2, 4]: 0% and 19%
Population Normal (%) [2, 4]: 100%
Population Pyknosed Nuclei (%) [2, 4]: 40% and 19%
Population Tubulin-Different-Phenotype (%) [2, 4]: 90% and 81%
Population Apoptotic (%) [2, 5]: 76% and 78%
Population Fragmented Nuclei (%) [2, 5]: 6% and 1%
Population Healthy Nuclei (%) [2, 5]: 71% and 88%
Population Hoechst High Intensity Objects (%) [2, 5]: 0%
Population Membrane Permeable-Phenotype (%) [2, 5]: 7% and 2%
Population Mitochondria Different-Phenotype (%) [2, 5]: 3% and 10%
Population Mitotic Cells (%) [2, 5]: 23% and 21%
Population Normal (%) [2, 5]: 100%
Population Pyknosed Nuclei (%) [2, 5]: 21% and 9%
Population Tubulin-Different-Phenotype (%) [2, 5]: 19% and 34%
Population Apoptotic (%) [2, 6]: 100% and 91%
Population Fragmented Nuclei (%) [2, 6]: 24% and 21%
Population Healthy Nuclei (%) [2, 6]: 24% and 54%
Population Hoechst High Intensity Objects (%) [2, 6]: 0%
Population Membrane Permeable-Phenotype (%) [2, 6]: 100% and 72%
Population Mitochondria Different-Phenotype (%) [2, 6]: 75% and 46%
Population Mitotic Cells (%) [2, 6]: 0% and 8%
Population Normal (%) [2, 6]: 100%
Population Pyknosed Nuclei (%) [2, 6]: 51% and 23%
Population Tubulin-Different-Phenotype (%) [2, 6]: 100% and 86%
